Fh CTSL1 inh – counter-screen for PFM18AAP inhibitors: inhibitors of F. hepatica cathepsin L1; recombinant F. hepatica cathepsin L1, Z-Leu-Arg-MCA fluorescence; inhibition, % at 5.96 µM; hit rate 0.49% among 300,000;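 active = inhibition above the mean of all tested compounds plus 3 SD, set per screening campaign, cut at about 17% in these data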;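 note: 0% = plate median of test compound wells and 100% = 1 µM Z-Phe-Ala-diazomethylketone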
pCIP destab – p/CIP protein destabilization | Q05BA5 | AID 1984 | F442A p/CIP-EGFP cells, EGFP fluorescence, 16 h | decrease of EGFP signal, % at 10 µM | hit rate 0.01% among 290,000;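 active = EGFP signal decrease of at least 30% at 10 µM or well 3 SD below plate mean, unless failing retest; inactive = the rest, including hits failing retest or dose response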
VIM-2 inhibitor – inhibitors of Pseudomonas aeruginosa VIM-2 metallo-beta-lactamase | purified VIM-2, nitrocefin hydrolysis, epi-absorbance fluorescence | inhibition, % at 5.6 µM | hit rate 0.89% among 290,000 | AID 1527;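 active = inhibition above the mean of all tested compounds plus 3 SD, cutoff set per screening run, cut at about 7.5% in these data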;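 note: red hydrolysis product quenches plate fluorescence so inhibitors raise well fluorescence; 0% = enzyme with DMSO and 100% = DMSO without enzyme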
IMP-1 inhibitor – inhibitors of Pseudomonas aeruginosa IMP-1 metallo-beta-lactamase | purified IMP-1, nitrocefin hydrolysis, epi-absorbance fluorescence | inhibition, % at 5.6 µM | hit rate 0.45% among 290,000 | AID 1556;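 active = inhibition above the mean plus 3 SD of all compounds in the same screening run, cut at about 4.5% in these data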;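 note: 0% = IMP-1 with DMSO and 100% = DMSO wells lacking enzyme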
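Assay system: purified IMP-1; Quantity: IMP-1 0.2 nM before substrate addition; Medium: HEPES buffer pH 7.1 with ZnSO4 and Brij 35; Incubation: 15 min enzyme–compound preincubation, then 25 min nitrocefin reaction, 25 °C; Signal: fluorescence quenching readout, ex 480/em 530 nm; Controls: DMSO with and without IMP-1; Repeats: singlicate testing.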
T cell modulator – modulates CD8 T cell binding to vesicles; response (vesicle binding), % at 7 µM; 2C CD8+ T cell-vesicle binding, flow cytometry; stronger effect = lower value; hit rate 0.068% among 330,000;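 active = response, share of CD8 T cells binding vesicles, and their 90th percentile fluorescence all below set limits, cut at about 80% in these data, passing the limit was not always enough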;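 note: values below 100% mean blocked vesicle binding to the CD8+ T cells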
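Incubation: binding step 1.5 h, 37 °C, antibody labelling 20 min, ice; system: murine 2C transgenic CD8+ T lymphocytes; technique: cytometric PE anti-B7-1 and Alexa647 anti-CD8 signals after 1% paraformaldehyde fixation; also added: QL9-charged Drosophila Ld/ICAM-1/B7-1 vesicles; control set: naked versus QL9-loaded vesicles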
SUMO HTRF inh – blocks human SUMOylation mediated by UBC9. P63279. HTRF SUMOylation assay, SAE1/SAE2 + UBC9, in vitro. inhibition, % at 35 µM. hit rate 0.36% among 290,000. AID 2006; in the data active = inhibition above about 50%, passing the limit was not always enough
Target sequence (P63279 whole entry, looked up): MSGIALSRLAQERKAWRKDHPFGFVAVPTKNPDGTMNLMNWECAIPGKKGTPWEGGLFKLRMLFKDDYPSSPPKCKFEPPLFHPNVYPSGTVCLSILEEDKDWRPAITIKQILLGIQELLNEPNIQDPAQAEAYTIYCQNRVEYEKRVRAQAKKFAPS
An asterisk follows results filed as active; i = inactive; nt = no result shown. Hits are enriched below; roughly 1.9% of the tested compounds scored in any of these assays.

SMILES	Fh CTSL1 inh	pCIP destab	VIM-2 inhibitor	IMP-1 inhibitor	T cell modulator	SUMO HTRF inh
CCC(C)NC(=O)CSc1nnc(-c2c[nH]c3ccccc23)o1 (stereo not given)	-5	12	-3	-3	413	-2
Cc1ccc(S(=O)(=O)NC(=O)c2ccc(Br)o2)cc1	-2	-16	-1	-4	684	0
COc1ccccc1-n1c(C)c2c(OC)cccc(=O)c2c1C	2	-9	9.2*	1	279	20
OC(CN1c2ccccc2Sc2ccccc21)Cn1nnc2ccccc21 (stereo not given)	17*	-20	-3	0	299	-9
CCC1=NN2C(=N)/C(=C\c3ccc(OCCOc4ccc(NC(C)=O)cc4)cc3)C(=O)N=C2S1	5	-25	10*	-3	59	18
CCO/C=C1\N=C(c2ccc(F)cc2)OC1=O	36*	-14	-1	-3	387	-10
COC(CNS(=O)(=O)c1cc2c3c(c1)CCN3C(=O)CC2)OC	0	3	-2	-2	191	-6
Cc1nc(CCNC(=O)CC2C(=O)NCCN2Cc2ccccc2)sc1C (stereo not given)	0	-6	-1	5.0*	188	-10
CN(C1=C(NC(=O)c2ccccc2)C(=O)c2ccccc2C1=O)C1CCS(=O)(=O)C1 (stereo not given)	22*	1	-5	-7	146	41
O=C(CC(c1ccccc1)c1ccccc1O)NCc1ccccc1 (stereo not given)	18*	2	0	-3	160	5
O=C1/C(=C\c2ccco2)SC(=S)N1c1ccc(O)cc1	1	-5	4	4	127	57*
CS(=O)(=O)Cc1ccc(C(=O)NC2CCSc3ccccc32)cc1 (stereo not given)	-1	-5	-2	-5	196	-7
CSCCC(NC(=O)c1ccccc1Cl)C(=O)OCC(=O)N1CCCC1=O (stereo not given)	3	nt	nt	nt	574	nt
CCOC(=O)/C=C/C(=O)Nc1ccc(Oc2ccccc2)cc1	31*	5	-4	-2	226	1
CCOc1c(Cl)cc(/C=N/NC(N)=S)cc1OC	26*	-2	-3	-4	235	7
CCn1c(SC(C)C(=O)NC2CCCC2)nc2cc(S(N)(=O)=O)ccc21 (stereo not given)	nt	nt	nt	nt	391	nt
O=C(NCCN1CCN(c2ccccc2)CC1)c1cccn2c(=O)c3ccccc3nc12	-5	10	3	-3	155	5
CC(C)OP(=O)(c1ccc(N(C)C)cc1)C(O)c1ccc(C(C)C)cc1 (stereo not given)	4	-11	-2	-1	289	8
O=C(N/N=C/c1c(Cl)[nH]c2ccccc12)c1ccc2c(c1)OCCO2	5	-7	-2	-2	79	5
Cc1cc(C)c2c(c1)[C@@H]1C=CC[C@@H]1[C@H](c1ccc(S(=O)(=O)N3CCOCC3)cc1)N2	-1	4	-1	8.1*	348	25
COc1ccc(CN2C(=NC(=O)C3CCCCC3)SC3CS(=O)(=O)CC32)cc1 (stereo not given)	2	-22	-4	-2	259	5
CCOC(=O)c1ccc2ncc(C(=O)OCC)c(NCCN(C)C)c2c1	66*	nt	-2	-4	452	nt
COc1ccc(-c2nn(C)c(=O)c3ccccc23)cc1CNS(C)(=O)=O	-2	7	8.5*	-1	195	11
CCOc1ccccc1N1CCN(Cc2cnc(-c3ccccc3)[nH]2)CC1	-4	-2	-3	-4	112	1
O=C(/C=C/c1ccccc1)NC(NC(=S)Nc1cccc(Cl)c1)C(Cl)(Cl)Cl (stereo not given)	18*	-6	-2	0	236	34
SMILES	Fh CTSL1 inh	pCIP destab	VIM-2 inhibitor	IMP-1 inhibitor	T cell modulator	SUMO HTRF inh
Cc1c(CCCC(=O)O)sc(N)c1C(=O)c1cccc(C(F)(F)F)c1	2	nt	nt	nt	456	nt
O=C(CCl)NN=C(c1ccccc1)c1ccccc1	37*	1	0	-3	158	1
COc1ccc(CCNC(=O)c2ccc(=O)[nH]c2)cc1OC	4	-4	0	-1	101	16
CCN1CCCC1CN(Cc1cc2ccc(C)cc2[nH]c1=O)C(=S)Nc1ccc(F)cc1 (stereo not given)	-3	-5	10*	0	436	6
O=C(Cn1c(=O)oc2cc(S(=O)(=O)N3CCCCCC3)ccc21)NC1CCCCCCC1	17*	4	0	2	352	32
O=C(NCCNc1ccc2ccccc2c1)c1cccn2c(=O)c3sccc3nc12	4	-1	8.1*	-3	212	64
O=[N+]([O-])c1ccc(Cl)cc1NCc1cccnc1	-3	nt	nt	nt	373	nt
Cc1nc2cc(NC(=O)c3ccc(N4C(=O)CCC4=O)cc3)ccc2s1	-6	12	-4	-5	i	7
CC(C)n1nccc1NS(=O)(=O)c1ccccc1	nt	nt	nt	nt	130	nt
N/C(=N\OC(=O)c1ccccc1Br)c1ccc([N+](=O)[O-])cc1	-4	-18	-2	12*	150	9
N=c1c(S(=O)(=O)c2ccc(Cl)cc2)cc2c(=O)n3ccccc3nc2n1CCN1CCOCC1	1	-1	5	-3	244	12
c1cn2cc(CSC3CCCCC3)nc2s1	-7	8	9.1*	-3	134	-12
CN(C)c1ccc(/C=N/Nc2ccc(-n3ccnc3)nn2)cc1	6	-8	8.2*	-2	167	-22
O=C1/C(=C/C=C/c2ccco2)SC(=S)N1c1ccc(O)cc1	0	-6	0	1	312	64*
CCn1c(=N)c(C(N)=O)cc2c(=O)n3cccc(C)c3nc21	nt	nt	7.9*	-2	nt	nt
COc1ccc(S(=O)(=O)Nc2cc(SCC(=O)O)c(O)c3ccccc23)cc1	-2	6	6	3	138	57*
O=C(Cc1ccc(-n2c(=O)c3sccc3n(CC(=O)Nc3ccccc3F)c2=O)cc1)NCc1ccco1	-4	1	-3	-1	238	3
Cc1ccccc1C(=O)Nc1sc(C)c(C)c1C(=O)c1ccccc1	-2	-4	-2	-2	196	-33
CCNCCNc1ccc(Cl)cc1[N+](=O)[O-]	36*	nt	-4	-4	286	nt
Cc1ccc(NC(=O)CCCC(=O)O)c(-c2nc3ccccc3[nH]c2=O)c1	5	2	0	-2	426	23
CCOc1ccccc1-c1c2cc(O)c(=O)cc-2oc2cc(O)c(O)cc12	nt	-68	1	6.8*	nt	26
CCOc1ccc(NC(=O)c2cc([N+](=O)[O-])ccc2N2CCOCC2)cc1	4	nt	nt	nt	305	nt
COc1cccc(CN2CCN(S(=O)(=O)c3ccc(Cl)s3)CC2)c1	1	-6	0	0	0.0*	-16
